Results from ChEMBL document CHEMBL4257556, “Novel 1,3,4-thiadiazole-chalcone hybrids containing catechol moiety: synthesis, antioxidant activity, cytotoxicity and DNA interaction studies” (Medchemcomm, 2018).
Activity calls are given as the source filed them. The rule behind the calls is not given here.

Legend:
[1] = Antioxidant activity assessed as DPPH free radical scavenging activity after 30 mins; assay type: functional
Summary of the method: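 DPPH (0.05 mM in methanol) mixed with equal volume of compound (DMSO solution diluted in methanol), kept in dark at room temperature 30 min; absorbance at 517 nm, methanol control, ascorbic acid positive control. IC50 = concentration giving 50% of maximum scavenging; mean ± SD of independent triplicate experiments.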

HeLa [2] = test: Prooxidant activity in human HeLa cells assessed as increase in H2O2-induced reactive oxygen species at 10 uM preincubated for 24 hrs followed by H2O2 addition and measured after 30 mins by dichlorofluorescein dye-based flow cytometric method; assay type: functional, cell-based
Summary of the method: (§1)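 HeLa cells pretreated 24 h with 10 μM compound, washed, loaded with 30 μM DCFH-DA in PBS 45 min at 37 °C. One portion read directly (endogenous ROS); other portion exposed to 10 mM H2O2 30 min at 37 °C. DCF green fluorescence by flow cytometry, 20 000 events per sample; mean ± SD of two independent experiments.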

HeLa [3] = test: Antioxidant activity in human HeLa cells assessed as decrease in reactive oxygen species at 10 uM after 24 hrs by dichlorofluorescein dye-based flow cytometric method; assay type: functional, cell-based; summary of the method: as §1
HeLa [4] = test: Cell cycle arrest in human HeLa cells assessed as accumulation at sub-G1 phase at IC50 and 2 times IC50 after 24 hrs by propidium iodide staining-based flow cytometric method; assay type: functional
Summary of the method: (§2)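 HeLa cells treated 24 h at IC50 or 2×IC50 (from 72 h assay), fixed in 70% ethanol, stored at –20 °C ≥1 week, RNase A 30 min 37 °C, propidium iodide stained; flow cytometry, 10 000 gated events. Mean ± SD of three independent experiments; one-way ANOVA with Dunnett's post-test, p < 0.05.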

HeLa [5] = test: Cell cycle arrest in human HeLa cells assessed as accumulation at G2/M phase at IC50 after 24 hrs by propidium iodide staining-based flow cytometric method; assay type: functional; summary of the method: as §2
HeLa [6] = test: Cell cycle arrest in human HeLa cells assessed as accumulation at G2/M phase at 2 times IC50 after 24 hrs by propidium iodide staining-based flow cytometric method; assay type: functional; summary of the method: as §2
HeLa [7] = test: Cell cycle arrest in human HeLa cells assessed as decrease in cell levels at G1 phase at 2 times IC50 after 24 hrs by propidium iodide staining-based flow cytometric method; assay type: functional; summary of the method: as §2
HeLa [8] = test: Cell cycle arrest in human HeLa cells assessed as accumulation at sub-G1 phase at 2 times IC50 after 24 hrs in presence of caspase-9 inhibitor Z-LEHD-FMK by propidium iodide-staining based flow cytometric method; assay type: functional
Summary of the method: (§3)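 HeLa cells pretreated 2 h with 40 μM peptide caspase inhibitor (Z-DEVD-FMK caspase-3, Z-IETD-FMK caspase-8 or Z-LEHD-FMK caspase-9), then exposed to 2×IC50 compound; subG1 fraction by propidium iodide flow cytometry, compared with samples lacking inhibitor.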

HeLa [9] = test: Cell cycle arrest in human HeLa cells assessed as accumulation at sub-G1 phase at 2 times IC50 after 24 hrs in presence of caspase-8 inhibitor Z-IETD-FMK by propidium iodide-staining based flow cytometric method; assay type: functional; summary of the method: as §3
HeLa [10] = test: Downregulation of MMP2 gene expression in human HeLa cells at 10 uM after 24 hrs by RT-qPCR method; assay type: functional, cell-based
HeLa [11] = test: Upregulation of MMP9 gene expression in human HeLa cells at 10 uM after 24 hrs by RT-qPCR method; assay type: functional, cell-based
HeLa [12] = test: Downregulation of miR-21 expression in human HeLa cells at 10 uM after 24 hrs by RT-qPCR method; assay type: functional, cell-based
HeLa [13] = test: Downregulation of miR-155 expression in human HeLa cells at 10 uM after 24 hrs by RT-qPCR method; assay type: functional, cell-based
Calf thymus DNA [14] = test: Binding affinity to calf thymus DNA at 10 to 40 uM after 90 mins by UV/visible spectrophotometric analysis; assay type: nucleic-acid assay; conditions: Bos taurus
Summary of the method: (§4)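 CT-DNA stock in 10 mM Tris-HCl pH 7.9 (A260/A280 1.89–2.01; concentration from ε260 6600 M–1 cm–1). Compound (10, 20 or 40 μM) plus CT-DNA (95 μM) in 40 mM bicarbonate pH 8.4, 37 °C 90 min; spectra 200–800 nm. Hyper/hypochromism at 259 nm from bound versus summed free compound and DNA extinction; triplicate.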

Calf thymus DNA [15] = test: Binding affinity to calf thymus DNA assessed as hyperchromism at 10 uM after 90 mins by UV/visible spectrophotometric analysis; assay type: nucleic-acid assay; conditions: Bos taurus; summary of the method: as §4
Calf thymus DNA [16] = test: Binding affinity to calf thymus DNA assessed as hyperchromism at 20 uM after 90 mins by UV/visible spectrophotometric analysis; assay type: nucleic-acid assay; conditions: Bos taurus; summary of the method: as §4
Calf thymus DNA [17] = test: Binding affinity to calf thymus DNA after 90 mins by spectroscopic titration method; assay type: nucleic-acid assay; conditions: Bos taurus
Summary of the method: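 Compound fixed at 40 μM titrated with CT-DNA (2.2–13 × 10–5 M) in 40 mM bicarbonate pH 8.4 after 90 min at 37 °C; absorbance at 259 nm per DNA level. Kb from slope/intercept ratio of [DNA]/(εa–εf) versus [DNA] plot; triplicate assays.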

Calf thymus DNA [18] = test: Displacement of Hoechst 33258 from calf thymus DNA assessed as fluorescence intensity of compound-DNA complex at 22 uM by fluorescence spectrophotometric analysis relative to control; assay type: nucleic-acid assay; conditions: Bos taurus
Summary of the method: (§5)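 CT-DNA 100 μM (per phosphate) in 40 mM bicarbonate pH 8.4 pretreated 20 min with Hoechst 33258 (28 μM final), then compound added stepwise. Excitation 350 nm, emission 390–550 nm, read at 444 nm, 10 nm slits; H–DNA as control. Quenching constant K by Stern–Volmer, I0/I versus r = [compound]/[DNA]; triplicate.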

Calf thymus DNA [19] = test: Displacement of Hoechst 33258 from calf thymus DNA assessed as quenching constant by fluorescence spectrophotometric analysis; assay type: nucleic-acid assay; conditions: Bos taurus; summary of the method: as §5
MRC5 = test: Induction of DNA damage in human MRC5 cells assessed as formation of DNA breaks after 24 hrs by comet assay; assay type: functional, cell-based
Summary of the method: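 MRC-5 cells exposed 24 h to 3.125–25 μM compound; DNA damage scored as % tail DNA (tail intensity) by comet assay. PBS negative control; H2O2 50 μM 5 min in-gel positive control. Triplicate, repeated twice; mean ± SD.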

DNA [20] = test: Induction of Escherichia coli pUC19 DNA cleavage after 90 mins by agarose gel electrophoresis method; assay type: nucleic-acid assay
Summary of the method: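 Plasmid pUC19 (from E. coli XL1 blue; 460 ng, 12 nM) incubated with compound (0.05–0.4 mM; from 2 mM DMSO stock) in 20 μL 40 mM bicarbonate pH 8.4 at 37 °C for 90 min; 1% agarose gel in TAE at 80 V, ethidium bromide staining, UV at 312 nm; supercoiled/nicked/linear forms scored.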

DNA [21] = test: Reversal of Fe2+-induced Escherichia coli pUC19 DNA cleavage at 1:1 compound to Fe2+ mole ratio after 90 mins by agarose gel electrophoresis method; assay type: functional
Summary of the method: (§6)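 Compound (4 μL of 2 mM) preincubated with FeSO4 (1 or 2 μL of 8 mM; compound:Fe 1:1 or 1:2) in bicarbonate buffer 60 min at 37 °C, then pUC19 added for another 90 min; products resolved on 1% agarose gel, ethidium bromide stained.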

DNA [22] = test: Reversal of Fe2+-induced Escherichia coli pUC19 DNA cleavage at 1:2 compound to Fe2+ mole ratio after 90 mins by agarose gel electrophoresis method; assay type: functional; summary of the method: as §6

Question: For `Cc1cccc(C(=O)/C=C/c2ccc(C(=O)Nc3nnc(-c4ccc(O)c(O)c4)s3)cc2)c1`, which IC50 [1] is on record?
Answer: Its IC50 is 17.2 µM.

Question: And the Activity (HeLa [2])?
Answer: The Activity was “inactive”.

Question: And the Activity (HeLa [3])?
Answer: The Activity was “Active”.

Question: What about the Activity (HeLa [4]) of the same compound?
Answer: The Activity was “Active”.

Question: And the Activity (HeLa [5])?
Answer: Its Activity is “Active”.

Question: What about the Activity (HeLa [6]) of the same compound?
Answer: The Activity was “Active”.

Question: And the Activity (HeLa [7])?
Answer: The Activity was “Active”.

Question: What about the Activity (HeLa [8]) of the same compound?
Answer: The Activity was “inactive”.

Question: What about the Activity (HeLa [9]) of the same compound?
Answer: The Activity was “inactive”.

Question: And the Activity (HeLa [10])?
Answer: The Activity was “Active”.

Question: And the Activity (HeLa [11])?
Answer: The Activity was “Active”.

Question: What about the Activity (HeLa [12]) of the same compound?
Answer: Its Activity is “inactive”.

Question: What about the Activity (HeLa [13]) of the same compound?
Answer: Its Activity is “inactive”.

Question: And the Activity (Calf thymus DNA [14])?
Answer: The Activity was “Active”.

Question: What about the Activity (Calf thymus DNA [15]) of the same compound?
Answer: The Activity was -13.7%.

Question: And the Activity (Calf thymus DNA [16])?
Answer: Its Activity is -7.36%.

Question: What about the Kb (Calf thymus DNA [17]) of the same compound?
Answer: Its Kb is 0.74 ×10³ /M.

Question: What about the Activity (Calf thymus DNA [18]) of the same compound?
Answer: The Activity was 60%.

Question: What about the K (Calf thymus DNA [19]) of the same compound?
Answer: The K was 2.95.

Question: What about the Activity (MRC5) of the same compound?
Answer: The Activity was “Dose-dependent effect”.

Question: What about the Activity (DNA [20]) of the same compound?
Answer: The Activity was “inactive”.

Question: What about the Activity (DNA [21]) of the same compound?
Answer: Its Activity is “Active”.

Question: And the Activity (DNA [22])?
Answer: The Activity was “Active”.
